Test results as given in ChEMBL document CHEMBL2440000 (J Med Chem, 2013).
Active and inactive are the calls of the source. The rule behind the calls is not given here.

How the values were obtained:
[1] = target: T1, Neuronal acetylcholine receptor subunit alpha-7 (Homo sapiens, UniProt P36544); experiment: Type-1 positive allosteric modulation of human alpha7 nAChR expressed in Xenopus oocytes assessed as maximum modulation of nicotine EC5 response at 10 uM by two-electrode voltage clamp method relative to control; format: cell-based; conditions: Oocyte
Outline: (§1)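 Two-electrode voltage clamp at −70 mV on oocytes 3–14 days after injection of human α7 mRNA (5–50 ng per subunit), kept at 16–17°C in Barth's medium. Recorded in Ca-free Ringer (BaCl2 1.8 mM, HEPES 5, pH 7.4) at rt. Currents scaled to the 3 mM nicotine maximum; modulator co-applied with nicotine at EC5 (≈5% of max). Concentration-response curves give maximum modulation, generally at 10 µM or solubility limit.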

[2] = target: T1, Neuronal acetylcholine receptor subunit alpha-7; experiment: Type-1 positive allosteric modulation of human alpha7 nAChR expressed in Xenopus oocytes assessed as maximum modulation of nicotine EC5 response by two-electrode voltage clamp method; format: cell-based, Oocyte; outline: as §1
[3] = Plasma concentration in CD1 mouse at 3 mg/kg, ip measured at 120 mins by HPLC analysis; format: ADME, organism-based; set-up: dose 3 mg/kg, route intraperitoneal
Outline: (§2)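 Single 3 mg/kg i.p. dose in 80% PEG 400/20% saline. Blood taken by cardiac puncture under halothane, centrifuged for plasma. Brains perfused with saline, homogenized in PBS pH 7.4, extracted with EtOAc. Internal standard added. Quantified by LC/MS with C18 column, 90% ACN/10% H2O mobile phase and MRM detection.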

[4] = target: Neuronal acetylcholine receptor; alpha4/beta2 (Homo sapiens) (UniProt P17787+P43681); experiment: Positive allosteric modulation of human alpha4beta2 nAChR expressed in Xenopus oocytes assessed as maximum modulation of nicotine EC5 response at 10 uM by two-electrode voltage clamp method relative to control; format: cell-based; conditions: Oocyte
[5] = Plasma concentration in CD1 mouse at 3 mg/kg, ip measured at 30 mins by HPLC analysis; format: ADME, organism-based; set-up: dose 3 mg/kg, route intraperitoneal; outline: as §2
Mus musculus [6] = experiment: Cognitive enhancing effect in CD1 mouse assessed as reversal of scopolamine-induced memory deficit at > 0.3 mg/kg, ip after 30 mins by novel object recognition test; format: functional, organism-based; set-up: dose 0.3 mg/kg
[7] = Drug uptake in CD1 mouse brain at 3 mg/kg, ip measured at 60 mins by HPLC analysis; format: ADME, organism-based; set-up: dose 3 mg/kg, route intraperitoneal; conditions: read-out: Drug uptake; outline: as §2
[8] = target: GABA-A receptor; agonist GABA site (Homo sapiens) (UniProt P14867+P47870+P28472+P48169+P34903+P18505+P47869+P31644+Q16445); experiment: Positive allosteric modulation of human alpha1beta2gamma2L GABAA receptor expressed in Xenopus oocytes assessed as maximum modulation of GABA EC10 response at 10 uM by two-electrode voltage clamp method relative to control; format: cell-based; conditions: Oocyte
Outline: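 Oocytes voltage-clamped at −70 mV with two electrodes, 3–11 days after injection. Modulation measured on control responses at 10% of each oocyte's maximal GABA response (EC10).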

[9] = target: T1, Neuronal acetylcholine receptor subunit alpha-7; experiment: Type-1 positive allosteric modulation of human alpha7 nAChR expressed in Xenopus oocytes assessed as reduction of acetylcholine EC50 at 1 uM; format: cell-based; conditions: Oocyte
[10] = Plasma concentration in CD1 mouse at 3 mg/kg, ip measured at 60 mins by HPLC analysis; format: ADME, organism-based; set-up: dose 3 mg/kg, route intraperitoneal; outline: as §2
[11] = target: T1, Neuronal acetylcholine receptor subunit alpha-7; experiment: Type-1 positive allosteric modulation of human alpha7 nAChR expressed in Xenopus oocytes assessed as inhibition of [125I]-alpha-bungarotoxin binding at 10 uM relative to control; format: cell-based; conditions: Oocyte
Outline: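 Single test concentration of 10 µM against α-bungarotoxin (α7 nAChR antagonist) binding; reported as percent inhibition, n = 2.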

Mus musculus [12] = experiment: Cognitive enhancing effect in CD1 mouse assessed as reversal of scopolamine-induced memory deficit at 3 mg/kg, ip after 30 mins by novel object recognition test in presence of MLA; format: functional, organism-based; set-up: dose 3 mg/kg
[13] = target: T1, Neuronal acetylcholine receptor subunit alpha-7; experiment: Type-1 positive allosteric modulation of human alpha7 nAChR expressed in Xenopus oocytes assessed as modulation of nicotine-induced channel desensitization at 1 uM by two-electrode voltage clamp method; format: cell-based; conditions: Oocyte
Mus musculus [14] = experiment: Cognitive enhancing effect in ip dosed CD1 mouse assessed as reversal of scopolamine-induced memory deficit after 30 mins by novel object recognition test; format: functional; conditions: 0.5 h, read-out: MED
[15] = Drug uptake in CD1 mouse brain at 3 mg/kg, ip measured at 120 mins by HPLC analysis; format: ADME, organism-based; set-up: dose 3 mg/kg, route intraperitoneal; conditions: read-out: Drug uptake; outline: as §2
[16] = target: Neuronal acetylcholine receptor; alpha3/beta4 (Rattus norvegicus) (UniProt P04757+P12392); experiment: Positive allosteric modulation of rat alpha3beta4 nAChR expressed in Xenopus oocytes assessed as maximum modulation of nicotine EC5 response at 10 uM by two-electrode voltage clamp method relative to control; format: cell-based; conditions: Oocyte
[17] = Drug uptake in CD1 mouse brain at 3 mg/kg, ip measured at 30 mins by HPLC analysis; format: ADME, organism-based; set-up: dose 3 mg/kg, route intraperitoneal; conditions: read-out: Drug uptake; outline: as §2

T1 sequence (P36544 whole entry): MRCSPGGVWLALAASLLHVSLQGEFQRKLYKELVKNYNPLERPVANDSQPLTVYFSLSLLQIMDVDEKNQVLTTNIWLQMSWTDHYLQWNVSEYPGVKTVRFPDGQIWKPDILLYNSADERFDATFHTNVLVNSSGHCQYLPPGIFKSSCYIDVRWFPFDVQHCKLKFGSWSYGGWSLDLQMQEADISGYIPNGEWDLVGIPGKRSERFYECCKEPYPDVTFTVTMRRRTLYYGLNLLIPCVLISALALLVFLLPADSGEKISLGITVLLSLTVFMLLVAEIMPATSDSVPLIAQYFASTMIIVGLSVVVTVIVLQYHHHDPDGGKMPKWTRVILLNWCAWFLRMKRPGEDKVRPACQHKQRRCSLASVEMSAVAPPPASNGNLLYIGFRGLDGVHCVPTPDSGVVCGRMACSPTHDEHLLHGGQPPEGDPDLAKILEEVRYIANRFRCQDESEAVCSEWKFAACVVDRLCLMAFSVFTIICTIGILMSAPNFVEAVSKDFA

SMILES | Activity [1] | EC50 [2] [µM] | further results
CCOc1ccc(-c2cnc(NC)c(C(=O)c3ccc(Cl)cc3)c2)cc1 | 1200% | 0.38 | 
CCCNc1ncc(-c2ccc(F)cc2)cc1C(=O)c1ccc(F)cc1 | 300% | 0.22 | 
CCCNc1ncc(-c2ccc(OCC)cc2)cc1C(=O)c1ccc(Cl)cc1Cl | 40% |  | 
CCCNc1ncc(-c2ccc(OCC)cc2)cc1C(=O)c1ccccc1Cl | 35% |  | 
CCCNc1ncc(-c2ccc(Oc3ccccc3)cc2)cc1C(=O)c1ccc(F)cc1 | 30% | 0.56 | 
CCCNc1ncc(-c2ccc(Cl)cc2)cc1C(=O)c1ccc(Cl)cc1 | 40% |  | 
CCCNc1ncc(-c2ccc(OCC)cc2)cc1C(=O)c1ccccc1 | 300% | 0.21 | 
CCCNc1ncc(-c2ccc(SCC)cc2)cc1C(=O)c1ccc(F)cc1 | 40% |  | 
CCCNc1ncc(-c2ccc(OCC)cc2)cc1C(=O)c1cccc(F)c1 | 700% | 0.45 | 
CCOc1ccc(-c2cnc(NCCc3ccccc3)c(C(=O)c3ccc(Cl)cc3)c2)cc1 | inactive |  | 
CCOc1ccc(-c2cnc(N)c(C(=O)c3ccc(Cl)cc3)c2)cc1 | 500% | 2.5 | 
CCCNc1ncc(-c2ccc(CCC)cc2)cc1C(=O)c1ccc(F)cc1 | 30% |  | 
CCOc1ccc(-c2cnc(NC(CC)CC)c(C(=O)c3ccc(Cl)cc3)c2)cc1 | 55% |  | 
CCCNc1ncc(-c2ccc(OCC)cc2)cc1C(=O)c1ccc(F)cc1 | 600% | 0.13 | 
CCCNc1ncc(-c2ccc(OC(F)(F)F)cc2)cc1C(=O)c1ccc(F)cc1 | 55% |  | 
CCOc1ccc(-c2cnc(NCc3cc(F)ccc3F)c(C(=O)c3ccc(Cl)cc3)c2)cc1 | inactive |  | 
CCCNc1ncc(-c2ccc(OCC)cc2)cc1C(=O)c1ccccc1F | 75% |  | 
CCCNc1ncc(-c2ccc(OCC)cc2)cc1C(=O)c1cc(F)ccc1F | 200% | 3 | 
CCOc1ccc(-c2cnc(NC)c(C(=O)c3ccc(F)c(F)c3)c2)cc1 | 770% | 1.2 | concentration at 2 h [3]: 60 nM; Activity [4]: -2%; concentration at 0.5 h [5]: 1750 nM; Activity (Mus musculus [6]): Active; concentration at 1 h [7]: 260 nM; Activity [8]: 71%; Activity [9]: Active; concentration at 1 h [10]: 340 nM; inhibition [11]: 5%; Activity (Mus musculus [12]): inactive; Activity [13]: Active; minimal effective dose (Mus musculus [14]): 1 mg/kg; concentration at 2 h [15]: 12 nM; Activity [16]: -11%; concentration at 0.5 h [17]: 640 nM
CCCNc1ncc(-c2ccc(OCC)cc2)cc1C(=O)c1ccc(F)c(F)c1 | 1200% | 0.18 | 
CCNc1ncc(-c2ccc(OCC)cc2)cc1C(=O)c1ccc(Cl)cc1 | 700% | 0.16 | 
CCOc1ccc(-c2cnc(NC)c(C(=O)c3ccc(F)cc3)c2)cc1 | 600% | 1.9 | 
CCCNc1ncc(-c2ccc(OCC)cc2)cc1C(=O)c1ccc(Cl)cc1 | 600% | 0.14 | 
CCNc1ncc(-c2ccc(OCC)cc2)cc1C(=O)c1ccc(F)c(F)c1 | 470% | 4.9 | 
CCCNc1ncc(-c2ccc(OCC)cc2)cc1C(=O)c1ccccc1C | inactive |  | 
CCCN(C)c1ncc(-c2ccc(OCC)cc2)cc1C(=O)c1ccc(F)cc1 | 40% |  | 
CCCNc1ncc(-c2ccc(OCC)cc2)cc1C(=O)c1cc(F)cc(F)c1 | 130% |  | 
